Laboratory results as given in ChEMBL document CHEMBL1153055, “Synthesis and evaluation of 5-benzylidene(thio)barbiturate-beta-D-glycosides as mushroom tyrosinase inhibitors” (Bioorg Med Chem Lett, 2009).
Calls of active or inactive are those of the source. The calls are words filed in the database; no cut-off is given here.

Columns and labels:
Tyrosinase = biological target: T1, Tyrosinase (Agaricus bisporus, UniProt O42713); assay: Inhibition of diphenolase activity of mushroom tyrosinase
T1 sequence (O42713 whole entry): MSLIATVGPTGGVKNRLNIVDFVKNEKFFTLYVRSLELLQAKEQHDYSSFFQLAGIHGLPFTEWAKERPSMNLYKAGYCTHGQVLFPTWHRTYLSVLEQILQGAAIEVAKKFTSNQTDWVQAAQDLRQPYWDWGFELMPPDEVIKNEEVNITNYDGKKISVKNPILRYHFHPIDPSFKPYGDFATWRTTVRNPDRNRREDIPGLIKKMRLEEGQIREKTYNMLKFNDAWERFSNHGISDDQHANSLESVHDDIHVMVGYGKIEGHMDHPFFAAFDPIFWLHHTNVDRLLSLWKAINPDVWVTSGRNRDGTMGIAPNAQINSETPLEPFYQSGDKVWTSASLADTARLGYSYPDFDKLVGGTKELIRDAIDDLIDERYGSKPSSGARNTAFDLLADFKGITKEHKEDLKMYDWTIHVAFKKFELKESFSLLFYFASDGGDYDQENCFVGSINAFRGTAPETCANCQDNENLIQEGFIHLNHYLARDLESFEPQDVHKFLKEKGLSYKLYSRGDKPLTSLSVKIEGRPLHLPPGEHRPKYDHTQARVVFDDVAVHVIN

[1] = biological target: T2, Tyrosinase (Agaricus bisporus) (UniProt O42713); details: 0.5 mmol/L
T2 sequence (whole entry): T1 sequence (O42713 whole entry)

[2] = biological target: T2, Tyrosinase (Agaricus bisporus); assay: Irreversible inhibition of mushroom tyrosinase assessed as oxidation of L-DOPA at 1 mmol/L […]
In short: (§1)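 Mushroom tyrosinase was run with L-DOPA as substrate. Enzyme concentration was varied at fixed inhibitor levels of 0, 0.5, 0.8 and 1.0 mmol/L. Rate (V) was plotted against enzyme concentration [E] for each inhibitor level to judge whether inhibition was reversible or irreversible.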

[3] = biological target: T2, Tyrosinase (Agaricus bisporus); assay: Irreversible inhibition of mushroom tyrosinase assessed as oxidation of L-DOPA at 0.8 mmol/L […]; in short: as §1

Structure (SMILES)	IC50 (Tyrosinase) [µM]	other results
CC(=O)OC[C@H]1O[C@@H](Oc2ccc(C=O)c(O)c2)[C@H](OC(C)=O)[C@@H](OC(C)=O)[C@@H]1OC(C)=O	> 3000	–
CC(=O)OC[C@H]1O[C@@H](Oc2ccc(C=O)cc2)[C@H](OC(C)=O)[C@H](OC(C)=O)[C@@H]1OC(C)=O	780	–
O=C1NC(=S)NC(=O)C1=Cc1ccc(O[C@@H]2O[C@H](CO)[C@@H](O)[C@@H](O)[C@H]2O)cc1	1160	–
CC(=O)OC[C@H]1O[C@@H](Oc2cccc(C=O)c2)[C@H](OC(C)=O)[C@@H](OC(C)=O)[C@@H]1OC(C)=O	> 3000	–
CC(=O)OC[C@H]1O[C@@H](Oc2ccc(C=C3C(=O)NC(=S)NC3=O)cc2)[C@H](OC(C)=O)[C@@H](OC(C)=O)[C@@H]1OC(C)=O	230	–
CC(=O)OC[C@H]1O[C@@H](Oc2ccc(C=O)cc2O)[C@H](OC(C)=O)[C@@H](OC(C)=O)[C@@H]1OC(C)=O	430	inhibition [1]: Active
CC(=O)OC[C@H]1O[C@@H](Oc2cccc(C=C3C(=O)NC(=S)NC3=O)c2)[C@H](OC(C)=O)[C@@H](OC(C)=O)[C@@H]1OC(C)=O	870	–
CC(=O)OC[C@H]1O[C@@H](Oc2cccc(C=C3C(=O)NC(=O)NC3=O)c2)[C@H](OC(C)=O)[C@@H](OC(C)=O)[C@@H]1OC(C)=O	> 3000	–
CC(=O)OC[C@H]1O[C@@H](Oc2ccc(C=C3C(=O)NC(=O)NC3=O)c(O)c2)[C@H](OC(C)=O)[C@@H](OC(C)=O)[C@@H]1OC(C)=O	1730	–
O=C1NC(=O)C(=Cc2ccc(O[C@@H]3O[C@H](CO)[C@@H](O)[C@@H](O)[C@H]3O)cc2)C(=O)N1	1630	–
CC(=O)OC[C@H]1O[C@@H](Oc2ccccc2C=O)[C@H](OC(C)=O)[C@@H](OC(C)=O)[C@@H]1OC(C)=O	> 3000	–
CC(=O)OC[C@H]1O[C@@H](Oc2ccc(C=C3C(=O)NC(=S)NC3=O)c(O)c2)[C@H](OC(C)=O)[C@@H](OC(C)=O)[C@@H]1OC(C)=O	280	–
CC(=O)OC[C@H]1O[C@@H](Oc2ccc(C=C3C(=O)NC(=S)NC3=O)cc2O)[C@H](OC(C)=O)[C@@H](OC(C)=O)[C@@H]1OC(C)=O	50	inhibition [2]: Active
CC(=O)OC[C@H]1O[C@@H](Oc2ccc(C=C3C(=O)NC(=O)NC3=O)cc2)[C@H](OC(C)=O)[C@H](OC(C)=O)[C@@H]1OC(C)=O	1500	–
CC(=O)OC[C@H]1O[C@@H](Oc2ccccc2C=C2C(=O)NC(=S)NC2=O)[C@H](OC(C)=O)[C@@H](OC(C)=O)[C@@H]1OC(C)=O	430	–
CC(=O)OC[C@H]1O[C@@H](Oc2ccc(C=C3C(=O)NC(=S)NC3=O)cc2)[C@H](OC(C)=O)[C@H](OC(C)=O)[C@@H]1OC(C)=O	340	–
CC(=O)OC[C@H]1O[C@@H](Oc2ccc(C=C3C(=O)NC(=O)NC3=O)cc2)[C@H](OC(C)=O)[C@@H](OC(C)=O)[C@@H]1OC(C)=O	1270	–
CC(=O)OC[C@H]1O[C@@H](Oc2ccc(C=C3C(=O)NC(=O)NC3=O)cc2O)[C@H](OC(C)=O)[C@@H](OC(C)=O)[C@@H]1OC(C)=O	130	inhibition [3]: Active
CC(=O)OC[C@H]1O[C@@H](Oc2ccccc2C=C2C(=O)NC(=O)NC2=O)[C@H](OC(C)=O)[C@@H](OC(C)=O)[C@@H]1OC(C)=O	> 3000	–
